Assays:
HuR-bound XIAP mRNA = HuR-bound XIAP mRNA (Homo sapiens, UniProt Q15717); experiment: RNP IP, HuR-bound XIAP mRNA in HCT-116 cell lysate; type: cell-based; settings: at indicated doses, compared to DMSO
Method in brief: (§1)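 HCT-116 lysate, prepared with a protein G immunoprecipitation kit, incubated 30 min with test compound or DMSO. HuR antibody, or mouse IgG as negative control, was then added for 60 min. Complexes were collected on protein G agarose, RNA isolated, and bound transcripts quantified by qRT-PCR. Mean ± SD of two independent experiments.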

[1] = test system: cleaved PARP, cleaved caspase-3, LC3 conversion; experiment: Western blot of apoptosis and autophagy markers in HCT-116; type: cell-based, human; settings: 75 μM, 48 h
Method in brief: (§2)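 HCT-116 cells were grown in DMEM with 10% FBS and 1% antibiotics at 37 °C in humidified 5% CO2. They were treated with test compound or DMSO at the indicated doses for 48 h. Protein levels were then measured by Western blot, with α-tubulin as loading control.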

Wnt signaling pathway = experiment: Wnt responsive 7xTcf promoter/luciferase reporter assay in HCT-116; type: cell-based, human; settings: 20 μM, 24 h, 20 mM LiCl stimulation, compared to DMSO control
Method in brief: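 HCT-116 cells were infected with the 7TFP lentiviral vector to stably express the 7xTcf promoter/luciferase construct. Cells were plated and allowed to attach overnight. They were then stimulated with 20 mM LiCl and treated with 20 μM test compound or DMSO for 24 h. Cells were lysed in reporter lysis buffer and luciferase was assayed. Activity was normalized to total protein. Values are mean ± SD of three independent experiments, compared with DMSO by one-way ANOVA.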

[2] = test system: protein levels of Bcl-2, Msi1, and XIAP; experiment: Western blot of HuR target protein levels in HCT-116; type: cell-based, human; settings: indicated doses, 48 h
Method in brief: as §2

[3] = test system: Bcl-2, Msi1, and XIAP mRNAs; experiment: mRNA stability after actinomycin D in HCT-116; type: cell-based, human; settings: 20 μM, 5 μg/mL actinomycin D, compared to DMSO control
Method in brief: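 HCT-116 cells, cultured in DMEM with 10% FBS at 37 °C and 5% CO2, were exposed to 5 μg/mL actinomycin D together with 20 μM test compound or DMSO. Half-lives of Bcl-2, Msi1 and XIAP mRNAs were determined. Data are representative of two independent experiments.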

HuR bound Msi1 mRNA = HuR bound Msi1 mRNA (Homo sapiens, UniProt Q15717); experiment: RNP IP, HuR-bound Msi1 mRNA in HCT-116 cell lysate; type: cell-based; settings: 50 μM, compared to DMSO control
Method in brief: as §1

ARE^Msi1–FITC = experiment: FP titration of Bcl-xL with Msi1-FITC; type: binding; settings: highest concentration tested 1000 nM; 2 nM Msi1-FITC
HuR full-length [4] = target: T1, HuR full-length (human, UniProt Q15717 1-326); experiment: fluorescence polarization
HuR full-length [5] = target: T1, HuR full-length; experiment: competition
HuR RRM1/2 = HuR RRM1/2 (UniProt Q15717 20-186); experiment: AlphaLISA
HuR full-length [6] = target: T1, HuR full-length; experiment: fluorescence polarization; remark: listed apart in the source
HuR full-length [7] = target: T1, HuR full-length; experiment: fluorescence polarization; remark: listed apart in the source

T1 sequence (Q15717 whole entry): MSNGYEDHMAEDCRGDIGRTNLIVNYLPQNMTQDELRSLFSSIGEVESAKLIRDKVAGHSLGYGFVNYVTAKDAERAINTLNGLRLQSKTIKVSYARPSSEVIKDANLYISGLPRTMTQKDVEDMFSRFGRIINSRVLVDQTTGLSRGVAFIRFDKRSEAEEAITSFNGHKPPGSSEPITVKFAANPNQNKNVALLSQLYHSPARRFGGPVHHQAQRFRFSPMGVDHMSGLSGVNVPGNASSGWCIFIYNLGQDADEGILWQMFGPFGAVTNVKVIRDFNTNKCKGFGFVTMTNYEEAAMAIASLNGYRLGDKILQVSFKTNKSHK
Chain of HuR RRM1/2 (Q15717 20-186): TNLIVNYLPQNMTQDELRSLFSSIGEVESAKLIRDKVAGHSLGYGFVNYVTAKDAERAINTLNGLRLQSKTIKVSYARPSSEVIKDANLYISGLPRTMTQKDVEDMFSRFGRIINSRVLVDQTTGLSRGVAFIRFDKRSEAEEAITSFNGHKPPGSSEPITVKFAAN
Chain of HuR bound Msi1 mRNA (Q15717 2-326 limits assumed): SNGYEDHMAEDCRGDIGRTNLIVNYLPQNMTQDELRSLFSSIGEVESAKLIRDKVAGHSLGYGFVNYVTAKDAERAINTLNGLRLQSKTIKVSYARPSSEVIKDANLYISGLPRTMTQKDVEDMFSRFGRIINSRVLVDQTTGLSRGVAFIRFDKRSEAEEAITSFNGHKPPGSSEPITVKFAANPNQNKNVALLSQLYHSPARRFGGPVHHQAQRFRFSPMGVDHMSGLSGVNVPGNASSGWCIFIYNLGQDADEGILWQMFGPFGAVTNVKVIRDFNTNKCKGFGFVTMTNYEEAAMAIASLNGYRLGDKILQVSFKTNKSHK
Chain of HuR-bound XIAP mRNA (Q15717 2-326 limits assumed): as above

For `CCN(CC)C(=O)CC(c1cc(OC)c(OC)c(OC)c1)c1c(OC)cc(OC)c2c(-c3ccccc3)cc(=O)oc12` (stereo not drawn) [CMLD-1], the “effect on HuR-bound XIAP mRNA (RNP IP)” value (HuR-bound XIAP mRNA) was “potently inhibited”, the “LC3-I conversion to LC3-II” value [1] was “detected” and the PARP cleavage [1] was “obvious PARP cleavage”. For the same molecule, the caspase-3 cleavage [1] was “subtle caspase-3 cleavage”, the “effect on Wnt signaling (luciferase reporter)” value (Wnt signaling pathway) was “significantly impacted” and the “effect on protein levels of Bcl-2, Msi1, and XIAP” value [2] was “decreased”. The “effect on half-lives of Bcl-2, Msi1 and XIAP mRNAs” value [3] was “shortened the half-lives” and the “effect on HuR bound Msi1 mRNA (RNP IP)” value (HuR bound Msi1 mRNA) was “significantly blocked”.

In the case of “Bcl-xL: non-RNA binding protein used as specificity control”, the “binding to ARE^Msi1–FITC (in words)” value (ARE^Msi1–FITC) is reported as “no binding”.

GCUUUUAUUUAUUUUG (ssRNA) [Msi1-FITC (AREMsi1)] gave a Kd (HuR full-length [4]) of about 0.003 µM.

Molecule GCUUUUAUUUAUUUUG (ssRNA) [Msi1 RNA unlabeled] has an IC50 (HuR full-length [5]) of 0.0179 µM.

Molecule GCUUUUAUUUAUUUUG (ssRNA) [Msi1 RNA biotinylated] has a Kd (HuR RRM1/2) of 0.075 µM.

UAUUUGAUAGUACACU (ssRNA) [APC-FITC] was tested, and the binding signal (HuR full-length [6]) was 20 fold lower affinity than Msi1.

AAAAGAUUUAUUUAUU (ssRNA) [Bcl-2-FITC (AREBcl-2)]: binds (HuR full-length [7]).

UAGUUAUUUUUAUGUC (ssRNA) [XIAP-FITC (AREXIAP)]: binds (HuR full-length [7]).

— article PMC4631057 (ACS chemical biology, 2015)
